In the library only some 2.6% were active in any assay of this set; here they are far more common.
ARFGAP1 inh = inhibitors of rat ARFGAP1 GAP activity, primary screen, biochemical, fluorescence polarization, GDP tracer. Arfgap1-stimulated ARF1 GTP hydrolysis, GDP FP detection. inhibition, % at 16.5 µM. 0.26% of 360,000 active. AID 651572, 2012;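 active = inhibition above a per-plate limit, mean inhibition of low control wells plus 3 SD, cut at about 25% in these data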;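 note: 0% = DMSO wells with enzyme and 100% = wells lacking Arfgap1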
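system = rat Arfgap1 catalytic domain, aa 1-136 | technique = FP, GDP Alexa 633 tracer displaced from anti-GDP antibody, 620/688 nm | compound = one concentration, 16.5 µM, DMSO 1.26% | medium = HEPES-based buffer, pH 7.5 | timing = compound-enzyme preincubation 20 min, reaction 120 min, detection 60 min, 25 °C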
SMARCA2 act = SMARCA2 (BRM) function activators, primary screen, cell-based, luminescence, high throughput; MG213 cells, MMTV-luciferase reporter, dexamethasone, overnight; activation, % at 9.1 µM; 1% of 370,000 active; AID 652017, 2013; in the data active = activation above about 7.8%;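 note: 0% = vehicle wells and 100% = reference activator wells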
esBAF inh = Bmi1 luciferase reporter increase in mESCs, primary screen, esBAF inhibitor project, mouse ES cells, Bmi1 luciferase knock-in, single point; 24 h; 100% = twice the neutral-well signal; AID 602393, 2012; 2% of 350,000 active; reporter increase, % at 12.5 µM; in the data active = activation above about 40%;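 note: 0% = median of the plate's neutral control wells and 100% = double that signal; a rise in the Bmi1 reporter signal indicates esBAF inhibition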
ASAP1 GAP inh = inhibitors of human ASAP1 ArfGAP activity, primary screen, biochemical, fluorescence polarization. Arf-GAP with SH3 domain, ANK repeat and PH domain-containing protein 1 (Homo sapiens), …. 0.19% of 360,000 active. ASAP1-stimulated ARF1 GTP hydrolysis, GDP FP detection. inhibition, % at 16.5 µM; in the data active = inhibition above about 25%;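 note: 0% = vehicle with enzyme and substrate and 100% = no enzyme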
ASAP1 GAP conf = ASAP1 GAP activity inhibitors, confirmation, biochemical, fluorescence polarization, human, triplicate; shares compounds with ASAP1 GAP inh; ASAP1-stimulated Arf1 GTPase, GDP fluorescence polarization; inhibition, % at 16.5 µM; 37% of 620 active;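 active = mean inhibition over triplicates exceeds the hit threshold derived for the earlier primary screening run, cut at about 25% in these data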
ARFGAP1 confirm = ARFGAP1 inhibitor hit confirmation, biochemical, fluorescence polarization, triplicate; ARFGAP1-stimulated ARF1 GTP hydrolysis, GDP tracer FP; AID 651608, 2012; shares compounds with ARFGAP1 inh; 30% of 890 active; inhibition, % at 16.5 µM;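 active = average inhibition over triplicates above the hit cutoff set in the earlier primary screen, cut at about 25% in these data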;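 note: 0% = Arfgap1 plus ARF1-GTP with DMSO and 100% = wells lacking Arfgap1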
Target sequence (Q62848 whole entry, looked up): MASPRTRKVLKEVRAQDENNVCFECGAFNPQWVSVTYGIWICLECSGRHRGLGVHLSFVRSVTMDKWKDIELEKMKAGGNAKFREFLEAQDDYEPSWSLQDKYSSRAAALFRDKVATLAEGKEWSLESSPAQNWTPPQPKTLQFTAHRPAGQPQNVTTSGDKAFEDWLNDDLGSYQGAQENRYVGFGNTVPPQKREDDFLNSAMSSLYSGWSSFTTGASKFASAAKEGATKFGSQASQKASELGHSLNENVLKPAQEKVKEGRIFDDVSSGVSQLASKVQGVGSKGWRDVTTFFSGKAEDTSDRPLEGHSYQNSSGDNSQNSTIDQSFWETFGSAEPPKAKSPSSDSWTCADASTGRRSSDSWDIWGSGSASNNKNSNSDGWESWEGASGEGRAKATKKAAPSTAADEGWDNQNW
SMARCA2 conf = SMARCA2 (BRM) function activators, confirmation, cell-based, luminescence, triplicate | shares compounds with SMARCA2 act | MG213 cells, MMTV-luciferase with dexamethasone, overnight; MG213 cells expressing E1A, Rb sequestered; DMSO wells 0%, reference activator 100% | activation, % at 9.1 µM | 30% of 3,500 active | AID 652260, 2013;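 active = activation above its plate's cutoff, the mean activation of tested wells plus 3 SD, cut at about 7.9% in these data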
VP16 Luc act = GAL4-VP16 luciferase reporter activation, counter-screen for SMARCA2 (BRM) activator project, cell-based, pG5luc, luminescence, high throughput; activation, % at 9.1 µM; shares compounds with SMARCA2 act; HEK293 GAL4-VP16 pG5luc reporter; scaled: DMSO wells 0%, SAHA wells 100%; 41% of 3,500 active;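 active = activation above the solvent-only control well mean plus 3 SD, averaged across control plates, cut at about 5.2% in these data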
Starred values were filed as active, the others as inactive.

What do the screens show for `Cc1cc2oc3cc(NCCC4CCCN4C)ccc3c(=O)c2cc1C` (stereo not drawn)?
ARFGAP1 inh: 31*; SMARCA2 act: 8.8*; esBAF inh: 38; ASAP1 GAP inh: 28*; ASAP1 GAP conf: 38*; ARFGAP1 confirm: 30*; SMARCA2 conf: 21*; VP16 Luc act: 8.7*

Results for Cc1[nH][nH]c(=O)c1C(c1ccc(-c2cccc(C(=O)O)c2)o1)c1c(C)[nH][nH]c1=O ?
ARFGAP1 inh: 31*; SMARCA2 act: -1; ASAP1 GAP inh: 26*; ASAP1 GAP conf: -3; ARFGAP1 confirm: -10

How did COc1ccc(S(=O)(=O)N(C)C[C@@H]2Oc3ccc(NC(=O)Cc4cn(C)c5ccccc45)cc3CC(=O)N([C@H](C)CO)C[C@@H]2C)cc1 do in these assays?
esBAF inh: -3

How did COc1cc(/C=N\NC(=O)c2ccc(C)nc2)ccc1OC(=O)c1ccc2c(c1)OCO2 do in these assays?
ARFGAP1 inh: 29*; SMARCA2 act: 8; ASAP1 GAP inh: 29*; ASAP1 GAP conf: 38*; ARFGAP1 confirm: 75*

What do the screens show for `O=C(Nc1ccc2c(c1)[C@H]1C[C@H](CC(=O)N3CCOCC3)O[C@H](CO)[C@H]1O2)C1CCOCC1`?
esBAF inh: -1

How did CC(=O)Nc1ccc2c(c1)C(=O)N(C)[C@H]1CC[C@H](CC(=O)NCc3ccc(Cl)cc3)O[C@@H]1CO2 do in these assays?
esBAF inh: -6

How did COc1ccccc1/C=N\Nc1cn[nH]c(=O)c1Cl do in these assays?
ARFGAP1 inh: 28*; SMARCA2 act: -1; ASAP1 GAP inh: 26*; ASAP1 GAP conf: 20; ARFGAP1 confirm: 15

What do the screens show for `C=CCN(CC=C)CCCOc1ccc(C)cc1OC`?
ARFGAP1 inh: 46*; SMARCA2 act: 0; ASAP1 GAP inh: 51*; ASAP1 GAP conf: 0; ARFGAP1 confirm: -7

What do the screens show for `Clc1cccc(Cl)c1CON/C=N/c1ncnc2sccc12`?
ARFGAP1 inh: 86*; SMARCA2 act: -1; esBAF inh: 18; ASAP1 GAP inh: 93*; ASAP1 GAP conf: 67*; ARFGAP1 confirm: 66*

How did NC(=S)N/N=C/c1ccccc1O do in these assays?
ARFGAP1 inh: -5; SMARCA2 act: -5; esBAF inh: -4; ASAP1 GAP inh: 2

How did COc1cc2c3nnc(-c4ccc(F)cc4)c-3cn(Cc3ccccc3F)c2cc1OC do in these assays?
ARFGAP1 inh: 152*; SMARCA2 act: 2; ASAP1 GAP inh: 58*; ASAP1 GAP conf: 83*; ARFGAP1 confirm: 172*

Results for CC(C)NC(=O)N[C@H]1CC[C@@H](CCNC(=O)C2CC2)O[C@@H]1CO ?
esBAF inh: -7

How did COc1ccc(Cl)cc1C(=O)NCCN(C)C do in these assays?
ARFGAP1 inh: -14; SMARCA2 act: -3; ASAP1 GAP inh: -7

What do the screens show for `C[C@@H]1CN([C@@H](C)CO)C(=O)c2cc(C3=CCCC3)cnc2O[C@@H]1CN(C)Cc1cccc(F)c1`?
esBAF inh: 0

Results for COc1cc(NC(=O)c2cc3c(C)nc4ccccc4c3o2)cc(OC)c1OC ?
ARFGAP1 inh: 47*; SMARCA2 act: -4; esBAF inh: 9; ASAP1 GAP inh: 33*; ASAP1 GAP conf: 69*; ARFGAP1 confirm: 52*

Bioassay records (PubChem)
